The text below walks through data of paper PMC3466594 (Organometallics, 2012).

The subject of data set [1] is Jurkat-shBak cells (Bax/Bak-deficient Jurkat cells). To be noted: 25 μM; ref [33]; cited from earlier work.
The test system of data set [2] is normal T-lymphocytes (peripheral blood mononuclear cells: PBMC). To be noted: PBMC vs Jurkat; ref [34]; cited from earlier work.
Data set [3] relates to Jurkat control (CN) cells. As to conditions: 25 μM; ref [33]; cited from earlier work.
A further data set is described as follows: Solubility. Type of data set: physicochemical.
Another data set deals with plasmid (pBR322) DNA. Nature of the data set: Electrophoresis mobility shift assay with plasmid DNA. Type of data set: binding. As to conditions: metal/DNA ratios 0.25, 0.5, 1.0; 37 °C, 20 h. The method, boiled down:
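pBR322 plasmid DNA (20 μg/mL) in 5 mM Tris/HCl, 50 mM NaClO4, pH 7.39 was incubated with test compound at compound:DNA molar ratios of […] for 20 h at 37 °C in the dark. Free DNA and cisplatin-DNA adduct served as controls. Samples were run on 1% agarose in TAE for 1.5 h at 80 V, then stained 30 min with GelRed.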

Data set [4] in a line: Stability in solution by 31P{1H} NMR. Type of data set: physicochemical. To be noted: for half-life in d6-DMSO:D2O mixture: d6-DMSO:D2O (1:1 / 50:50).
The conditions of data set [5]: ref [34], cited from earlier work.

Converted amounts (≈) assume the structure as drawn. “And” between values parts separate entries of the source, which are not always exact repeats. Equal values may be shown once.

`N.N.[Cl][Pt][Cl]` [Cisplatin, cisplatin]: the “death of Jurkat-shBak cells” value in data set [1] is “less than 8%”. Besides, the “times less toxic to PBMC than to Jurkat cell lines” value in data set [2] is on record as 70 times. Also, the “death of Jurkat control (CN) cells” value in data set [3] is recorded as “around 60%”.
Regarding `O=C(N=P12CN3CN(CN(C3)C1)C2)c1ccccc1Br` [compound 1, TPA=N-C(O)-2BrC6H4], in the data set “Solubility”, the “Solubility (H2O)” value stood at 28 mM (≈ 9940 µg/mL) and the “solubility in H2O” value is 10 mg/mL (≈ 28.2 mM). Moreover, the “change in electrophoretic mobility of pBR322 forms (CCC Form I, OC Form II)” value in the data set on plasmid (pBR322) DNA is recorded as “does not cause any shift for either form”. The “half-life in D2O” value in data set [4] (D2O) came to 48 h. In data set [4] (DMSO), the “stability in DMSO solution” value is “over two weeks”. For the same compound, in data set [4], the “half-life in d6-DMSO:D2O mixture” value amounted to 336 h.
With `O=C(N=P12CN3CN(CN(C3)C1)C2)c1ccccn1` [TPA=N-C(O)-2-NC5H4], in data set [5] (D2O), the “time to 50% decomposition in D2O” value was 12 h. Further, in data set [5] (d6-DMSO:D2O (1:1)), the “half-life in d6-DMSO:D2O (1:1)” value is 48 h.
With “[Pd{C6H4(C(O)N=TPA-kC,N)-2}{C12H6N2(C6H4SO3Na)2}] [compound 5]”, in “Solubility”, the “Solubility (H2O)” value is 1.0 mM and 0.90 mg/mL. Also, the “stability under biological testing conditions” value in data set [4] (24 h) is listed as “stable”. In addition, the “stable in d6-DMSO solution over” value in data set [4] (d6-DMSO) is given as “over 2 days”. Also, the “half-life in d6-DMSO:D2O mixture” value in data set [4] is on record as “above 4 days”.
